This is an account of results in the array DNA melting data of Ke et al. (doi:10.1101/2024.01.08.574731).

The nature of data set [1]: melting temperature; fluorescence melt of hairpins on a sequencing array, two-state fit, raised by 9.35 °C to match UV melts. To be noted: sodium 0.088 M. In short, it runs like this: (§1)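 To match UV melts, fitted temperatures were raised by 9.35 °C. These fits were bootstrapped two-state models that gave melting temperature and folding enthalpy, combined by inverse variance over four replicates. The input was normalised Cy3 fluorescence of library hairpins with annealed Cy3 and quencher oligos on a sequenced MiSeq flow cell, imaged in 50 mM Na-HEPES pH 8.0, 25 mM NaCl in 2.5 °C steps up to 60 °C.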

A short description of data set [2]: folding enthalpy; higher = less favourable; fluorescence melt of hairpins on a sequencing array, two-state fit. To be noted: sodium 0.088 M. In short, it runs like this: as §1

As for GTTCCCGAAAGGGAGAAC ((((((....)))..))), the Tm in data set [1] amounted to 38 °C. Moreover, the folding enthalpy in data set [2] is -10.3 kcal/mol.
The matching figures for GGCGTTCCGAAAGGAGCC (((..(((....)))))): 51.7 °C and -20.5 kcal/mol.
The matching figures for GATCCTTGCCAGGATC ((((((....)))))): 51.5 °C and -31 kcal/mol.
The matching figures for GTGGCGGGAAACCGCCGC (.(((((....))))).): 66.6 °C and -14.9 kcal/mol.
GGGCTTGGAAACAGGCCC ((((.((....)).)))): the Tm in data set [1] was 59.1 °C. In data set [2], the folding enthalpy was -43.9 kcal/mol.
The corresponding values for GCGCTTCGAAAGAACGC (((.(((....)))))) are 53.1 °C and -32.9 kcal/mol.
The matching figures for GATCTCCCAGAGATC ((((((...)))))): 53.5 °C and -40 kcal/mol.
The matching figures for GGGTAAGGAAACTTACCC (((((((....))))))): 58.6 °C and -44.9 kcal/mol.
For the sequence GATCCGGCCGCGGATC ((((((....)))))), the Tm in data set [1] is 58 °C. In data set [2], the folding enthalpy is -41.5 kcal/mol.
Regarding GCTAGTCGAAAGACAAGC (((.(((....))).))), the Tm in data set [1] was found to be 51.8 °C. The folding enthalpy in data set [2] was -34.7 kcal/mol.
Consider GCTGCCGGAAACGGTAGC (((.(((....))).))), for which the Tm in data set [1] worked out at 64 °C. Moreover, in data set [2], the folding enthalpy is -39.9 kcal/mol.
With GATCTCGAGTGAGATC ((((((....)))))), the Tm in data set [1] was determined as 51.8 °C. Moreover, the folding enthalpy in data set [2] was -35.7 kcal/mol.
The matching figures for GATCTCCAGTGAGATC ((((((....)))))): 50.7 °C and -32 kcal/mol.
Consider GATCAGTCATCTGATC ((((((....)))))), for which the Tm in data set [1] stood at 51.1 °C. For the same sequence, the folding enthalpy in data set [2] is -35.4 kcal/mol.
As to GATCCGCTTTCGGATC ((((((....)))))), the Tm in data set [1] worked out at 57.8 °C. Also, the folding enthalpy in data set [2] was -40.4 kcal/mol.
The matching figures for GCTCGGCGAAAGCCTGGC ((..(((....)))..)): 53.8 °C and -12.7 kcal/mol.
In the case of GATCAGCTCACTGATC ((((((....)))))), the Tm in data set [1] was 52.2 °C. The folding enthalpy in data set [2] was -31.9 kcal/mol.
As to GGGCTCGGAAACGAGCTC (.(((((....))))).), in data set [1], the Tm turned out to be 62.9 °C. Further, the folding enthalpy in data set [2] is -15 kcal/mol.
Consider GTACTTCGAAAGAAATAC (((.(((....))).))), for which the Tm in data set [1] was 29.3 °C. Also, the folding enthalpy in data set [2] is -17.1 kcal/mol.
The corresponding values for GATCAAAACGTTGATC ((((((....)))))) are 39.8 °C and -28.1 kcal/mol.
Take GTGATACGAAAGTACCAC (((.(((....))).))): the Tm in data set [1] is 45.6 °C. In data set [2], the folding enthalpy is -32.7 kcal/mol.
Regarding GATCAGTACACTGATC ((((((....)))))), the Tm in data set [1] was found to be 54.7 °C. For the same sequence, the folding enthalpy in data set [2] is -36.4 kcal/mol.
The corresponding values for GCGGTTAGCCGC ((((....)))) are 62.4 °C and -24.3 kcal/mol.
The corresponding values for GGTGCGTCGAAAGACACC (((..(((....)))))) are 37.1 °C and -13 kcal/mol.
The corresponding values for GGGTCTCGAAAGAGGCCC (((.(((....))).))) are 67.7 °C and -29.1 kcal/mol.
Regarding GCAAGTACGAAAGTATGC (((..(((....)))))), in data set [1], the Tm came to 33.4 °C. The folding enthalpy in data set [2] was -19 kcal/mol.
Take GCTCACCGAAAGGTAAGC (((.(((....))).))): in data set [1], the Tm is 48.6 °C. For the same sequence, the folding enthalpy in data set [2] is -29.1 kcal/mol.
In the case of GCGAGGGGAAACCCTCAC (.(((((....))))).), the Tm in data set [1] worked out at 45.2 °C. Besides, the folding enthalpy in data set [2] was -13.7 kcal/mol.
As for GCCCCGCGAAAGCGTGGC (((.(((....))).))), the Tm in data set [1] amounted to 67.4 °C. The folding enthalpy in data set [2] is -25.4 kcal/mol.
The corresponding values for TGATGGAAACATCA (((((....))))) are 41.3 °C and -22 kcal/mol.
As to GCTGGGCGAAAGCCGCGC ((..(((....)))..)), the Tm in data set [1] was 61.4 °C. For the same sequence, the folding enthalpy in data set [2] was -15.3 kcal/mol.
